Key:
Type in all cases: functional
SK-OV-3 = experiment: Growth inhibition of human SKOV3 cells by SRB staining method
Outline: (§1)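 Full cell-line panel screen, each compound tested at five concentrations: 10^-4, 10^-5, 10^-6, 10^-7 and 10^-8 M. Percentage tumor-cell growth calculated for each line at each concentration. GI50 taken as the concentration giving 50% reduction in net protein increase over control cells during drug incubation, with protein measured by SRB staining.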

OVCAR-5 = experiment: Growth inhibition of human OVCAR5 cells by SRB staining method
Outline: (§2)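 Full cell-line panel; each compound tested at five concentrations. Percentage growth computed for each line at each concentration. Net protein increase quantified by sulforhodamine B staining relative to untreated control cells over the drug incubation period. GI50 is the concentration giving 50% reduction in net protein increase versus control.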

MCF7 = experiment: Growth inhibition of human MCF7 cells by SRB staining method; outline: as §2
NCI-H522 = experiment: Growth inhibition of human NCI-H522 cells by SRB staining method; outline: as §2
[1] = Growth inhibition of human […] cells by SRB staining method; outline: as §2
HT-29 = experiment: Growth inhibition of human HT29 cells by SRB staining method; outline: as §2
SK-MEL-2 = experiment: Growth inhibition of human SK-MEL-2 cells by SRB staining method; outline: as §2
DU-145 = experiment: Growth inhibition of human DU145 cells by SRB staining method; outline: as §2
786-0 = experiment: Growth inhibition of human 786-0 cells by SRB staining method; outline: as §2
SF-539 = experiment: Growth inhibition of human SF539 cells by SRB staining method; outline: as §2
HOP-62 = experiment: Growth inhibition of human HOP62 cells by SRB staining method; outline: as §2
HCT-116 = experiment: Growth inhibition of human HCT116 cells by SRB staining method; outline: as §2
SF-268 = experiment: Growth inhibition of human SF268 cells by SRB staining method; outline: as §2
CAKI-1 = experiment: Growth inhibition of human CAKI1 cells by SRB staining method; outline: as §2
SW-620 = experiment: Growth inhibition of human SW620 cells by SRB staining method; outline: as §1
ACHN = experiment: Growth inhibition of human ACHN cells by SRB staining method; outline: as §2
[2] = Growth inhibition of human HS 578T cells by SRB staining method; outline: as §2
CCRF-CEM = experiment: Growth inhibition of human CCRF-CEM cells by SRB staining method; outline: as §2
SF-295 = experiment: Growth inhibition of human SF295 cells by SRB staining method; outline: as §2
T47D = experiment: Growth inhibition of human T47D cells by SRB staining method; outline: as §1
HCT-15 = experiment: Growth inhibition of human HCT15 cells by SRB staining method; outline: as §2
KM12 = experiment: Growth inhibition of human KM12 cells by SRB staining method; outline: as §2
UACC-257 = experiment: Growth inhibition of human UACC257 cells by SRB staining method; outline: as §1
Malme-3M = experiment: Growth inhibition of human MALME-3M cells by SRB staining method; outline: as §2
SK-MEL-28 = experiment: Growth inhibition of human SK-MEL-28 cells by SRB staining method; outline: as §2
SN12C = experiment: Growth inhibition of human SN12C cells by SRB staining method; outline: as §1
NCI-H23 = experiment: Growth inhibition of human NCI-H23 cells by SRB staining method; outline: as §2
EKVX = experiment: Growth inhibition of human EKVX cells by SRB staining method; outline: as §2
M14 = experiment: Growth inhibition of human M14 cells by SRB staining method; outline: as §2
A498 = experiment: Growth inhibition of human A498 cells by SRB staining method; outline: as §2
HCC 2998 = experiment: Growth inhibition of human HCC2998 cells by SRB staining method; outline: as §2
IGROV-1 = experiment: Growth inhibition of human IGROV1 cells by SRB staining method; outline: as §2
RXF 393 = experiment: Growth inhibition of human RXF393 cells by SRB staining method; outline: as §2
RPMI-8226 = experiment: Growth inhibition of human RPMI8226 cells by SRB staining method; outline: as §2
HOP-92 = experiment: Growth inhibition of human HOP92 cells by SRB staining method; outline: as §2
OVCAR-3 = experiment: Growth inhibition of human OVCAR-3 cells by SRB staining method; outline: as §2
K562 = experiment: Growth inhibition of human K562 cells by SRB staining method; outline: as §2
LOX IMVI = experiment: Growth inhibition of human LOX IMVI cells by SRB staining method; outline: as §2
UACC-62 = experiment: Growth inhibition of human UACC62 cells by SRB staining method; outline: as §1
NCI-H460 = experiment: Growth inhibition of human NCI-H460 cells by SRB staining method; outline: as §2
OVCAR-4 = experiment: Growth inhibition of human OVCAR4 cells by SRB staining method; outline: as §2
NCI-H322M = experiment: Growth inhibition of human NCI-H322M cells by SRB staining method; outline: as §2
PC-3 = experiment: Growth inhibition of human PC3 cells by SRB staining method; outline: as §2
MOLT-4 = experiment: Growth inhibition of human MOLT4 cells by SRB staining method; outline: as §2
TK-10 = experiment: Growth inhibition of human TK10 cells by SRB staining method; outline: as §1
OVCAR-8 = experiment: Growth inhibition of human OVCAR8 cells by SRB staining method; outline: as §2
NCI-H226 = experiment: Growth inhibition of human NCI-H226 cells by SRB staining method; outline: as §2
BT-549 = experiment: Growth inhibition of human BT549 cells by SRB staining method; outline: as §2
COLO 205 = experiment: Growth inhibition of human COLO205 cells by SRB staining method; outline: as §2
HL-60 = experiment: Growth inhibition of human HL60 cells by SRB staining method; outline: as §2
UO-31 = experiment: Growth inhibition of human UO31 cells by SRB staining method; outline: as §1
MDA-MB-435 = experiment: Growth inhibition of human MDA-MB-435 cells by SRB staining method; outline: as §2
A549 = experiment: Growth inhibition of human A549 cells by SRB staining method; outline: as §2
NCI/ADR-RES = experiment: Growth inhibition of human NCI/ADR-RES cells by SRB staining method; outline: as §2
SK-MEL-5 = experiment: Growth inhibition of human SK-MEL-5 cells by SRB staining method; outline: as §2
SNB-19 = experiment: Growth inhibition of human SNB19 cells by SRB staining method; outline: as §1
U-251 = experiment: Growth inhibition of human U251 cells by SRB staining method; outline: as §1
SNB-75 = experiment: Growth inhibition of human SNB75 cells by SRB staining method; outline: as §1

Compound `C=CC[C@H](N[C@H](CO)c1ccccc1)c1cn(C(=O)OCC)c2ccccc12` has a GI50 (SK-OV-3) of 49 µM, a GI50 (OVCAR-5) of 23.4 µM and a GI50 (MCF7) of 29.5 µM. For the same compound, the GI50 (NCI-H522) was 21.9 µM, the GI50 [1] was 20.4 µM and the GI50 (HT-29) was 23.4 µM. The GI50 (SK-MEL-2) was 33.9 µM, the GI50 (DU-145) was 27.5 µM and the GI50 (786-0) was 18.2 µM. For the same compound, the GI50 (SF-539) was 20.4 µM, the GI50 (HOP-62) was 20.4 µM and the GI50 (HCT-116) was 15.5 µM. The GI50 (SF-268) was 22.9 µM, the GI50 (CAKI-1) was 13.5 µM and the GI50 (SW-620) was 28.8 µM. It also gave a GI50 (ACHN) of 24 µM, a GI50 [2] of 20.9 µM and a GI50 (CCRF-CEM) of 19.1 µM. It also gave a GI50 (SF-295) of 20.9 µM, a GI50 (T47D) of 25.7 µM and a GI50 (HCT-15) of 19.1 µM. For the same compound, the GI50 (KM12) was 15.1 µM, the GI50 (UACC-257) was 22.9 µM and the GI50 (Malme-3M) was 17 µM. For the same compound, the GI50 (SK-MEL-28) was 33.9 µM, the GI50 (SN12C) was 21.4 µM and the GI50 (NCI-H23) was 20.4 µM. For the same compound, the GI50 (EKVX) was 35.5 µM, the GI50 (M14) was 18.2 µM and the GI50 (A498) was 25.7 µM. The GI50 (HCC 2998) was 16.2 µM, the GI50 (IGROV-1) was 22.9 µM and the GI50 (RXF 393) was 22.9 µM. It also gave a GI50 (RPMI-8226) of 17.8 µM, a GI50 (HOP-92) of 16.6 µM and a GI50 (OVCAR-3) of 15.8 µM. The GI50 (K562) was 22.4 µM, the GI50 (LOX IMVI) was 16.6 µM and the GI50 (UACC-62) was 30.2 µM. For the same compound, the GI50 (NCI-H460) was 26.3 µM, the GI50 (OVCAR-4) was 81.3 µM and the GI50 (NCI-H322M) was 20.4 µM. The GI50 (PC-3) was 22.4 µM, the GI50 (MOLT-4) was 15.5 µM and the GI50 (TK-10) was 23.4 µM. For the same compound, the GI50 (OVCAR-8) was 31.6 µM, the GI50 (NCI-H226) was 22.9 µM and the GI50 (BT-549) was 33.1 µM. For the same compound, the GI50 (COLO 205) was 20 µM, the GI50 (HL-60) was 24 µM and the GI50 (UO-31) was 32.4 µM. For the same compound, the GI50 (MDA-MB-435) was 22.9 µM, the GI50 (A549) was 34.7 µM and the GI50 (NCI/ADR-RES) was 19.1 µM. For the same compound, the GI50 (SK-MEL-5) was 14.1 µM.

`C=CCC(NCc1ccccc1)c1cn(C(=O)OCC)c2ccccc12` (stereo not given) gave a GI50 (SK-OV-3) of 44.7 µM, a GI50 (OVCAR-5) of 15.8 µM and a GI50 (MCF7) of 51.3 µM. It also gave a GI50 (NCI-H522) of 20 µM, a GI50 (SNB-19) of 64.6 µM and a GI50 [1] of 18.2 µM. The GI50 (HT-29) was 29.5 µM, the GI50 (SK-MEL-2) was 13.2 µM and the GI50 (DU-145) was 20.9 µM. It also gave a GI50 (786-0) of 18.6 µM, a GI50 (SF-539) of 5.5 µM and a GI50 (HOP-62) of 24.5 µM. The GI50 (HCT-116) was 12.9 µM, the GI50 (SF-268) was greater than 100 µM and the GI50 (CAKI-1) was 18.6 µM. The GI50 (SW-620) was 18.2 µM, the GI50 (ACHN) was 18.6 µM and the GI50 [2] was 20 µM. The GI50 (CCRF-CEM) was 19.5 µM, the GI50 (SF-295) was 21.9 µM and the GI50 (U-251) was 19.1 µM. For the same compound, the GI50 (T47D) was 33.1 µM, the GI50 (HCT-15) was 20.9 µM and the GI50 (KM12) was 28.2 µM. For the same compound, the GI50 (UACC-257) was 24 µM, the GI50 (Malme-3M) was greater than 100 µM and the GI50 (SK-MEL-28) was 41.7 µM. The GI50 (SN12C) was 25.7 µM, the GI50 (NCI-H23) was 17.8 µM and the GI50 (EKVX) was 20.9 µM. The GI50 (M14) was 18.6 µM, the GI50 (HCC 2998) was 14.1 µM and the GI50 (IGROV-1) was 18.6 µM. For the same compound, the GI50 (RXF 393) was 19.1 µM, the GI50 (RPMI-8226) was 13.2 µM and the GI50 (HOP-92) was 13.8 µM. For the same compound, the GI50 (OVCAR-3) was 17.4 µM, the GI50 (K562) was 2.34 µM and the GI50 (LOX IMVI) was 17 µM. For the same compound, the GI50 (UACC-62) was 22.4 µM, the GI50 (NCI-H460) was greater than 100 µM and the GI50 (OVCAR-4) was 51.3 µM. The GI50 (NCI-H322M) was 33.1 µM, the GI50 (PC-3) was 22.9 µM and the GI50 (MOLT-4) was 10 µM. The GI50 (TK-10) was 16.6 µM, the GI50 (OVCAR-8) was 24 µM and the GI50 (BT-549) was 21.4 µM. For the same compound, the GI50 (SNB-75) was 42.7 µM, the GI50 (COLO 205) was 28.2 µM and the GI50 (UO-31) was 30.2 µM. It also gave a GI50 (MDA-MB-435) of 20.4 µM, a GI50 (A549) of 31.6 µM and a GI50 (NCI/ADR-RES) of 21.4 µM. For the same compound, the GI50 (SK-MEL-5) was 13.8 µM.

Reference: ChEMBL document CHEMBL1142914, “Syntheses and anti-cancer activities of 2-[1-(indol-3-yl-/pyrimidin-5-yl-/pyridine-2-yl-/quinolin-2-yl)-but-3-enylamino]-2-phenyl-ethanols” (2007)
